From ChEMBL document CHEMBL1122933, “Drug glycosides: potential prodrugs for colon-specific drug delivery” (J Med Chem, 1985)

Legend:
[1] = Km(app) value was determined in homogenates of pooled cecal contents in rats; format: ADME; details: rat, read-out: Km app
In short: (§1)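 Cecal contents from four rats pooled, weighed wet, diluted in 0.01 M phosphate pH 7.0 and homogenized. Reactions were run in duplicate at 37 °C for 15 min across substrate ranges spanning apparent KM. For p-nitrophenyl glycosides: 56-1000 substrate, NaOH stop, A403. For steroid glycosides: 0.5-48 substrate, MeOH quench, HPLC. KM(app) and Vmax (per g wet weight) came from Eadie-Hofstee plots.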

Rattus norvegicus [2] = organism: Rattus norvegicus; experiment: Vmax value was determined in homogenates of pooled cecal contents in rats; format: ADME; in short: as §1
Rattus norvegicus [3] = organism: Rattus norvegicus; experiment: Specific activity of the DSI segment in rat intestine; format: functional
In short: (§2)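 Contents of each rat GI segment (stomach, proximal small intestine, distal small intestine, cecum) were pooled from four animals, weighed wet, diluted in cold 0.01 M phosphate buffer pH 7.0, and homogenized. Homogenate was incubated with 1.0 mM glycoside at 37 °C with shaking for up to 30 min. Aliquots were MeOH-quenched, centrifuged and analysed by HPLC for released aglycon.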

Rattus norvegicus [4] = organism: Rattus norvegicus; experiment: Specific activity of the cecum segment in rat intestine; format: functional; in short: as §2
Rattus norvegicus [5] = organism: Rattus norvegicus; experiment: Total activity of the entire contents of DSI segment in rat intestine; format: functional; in short: as §2
Rattus norvegicus [6] = organism: Rattus norvegicus; experiment: Total activity of the entire contents of PSI segment in rat intestine; format: functional; in short: as §2
Rattus norvegicus [7] = organism: Rattus norvegicus; experiment: Total activity of the entire contents of cecum segment in rat intestine; format: functional; in short: as §2
Rattus norvegicus [8] = organism: Rattus norvegicus; experiment: Total activity of the entire contents of stomach segment in rat intestine; format: functional; in short: as §2
Rattus norvegicus [9] = organism: Rattus norvegicus; experiment: Specific activity of the stomach segment in rat intestine; format: functional; in short: as §2
[10] = Partition coefficient (logP); format: physicochemical; details: octanol/water
Rattus norvegicus [11] = organism: Rattus norvegicus; experiment: Specific activity of the PSI segment in rat intestine; format: functional; set-up: unit not given here; in short: as §2

Structure (SMILES) | Km [1] | Vmax (Rattus norvegicus [2]) | Specific activity (Rattus norvegicus [3]) | Specific activity (Rattus norvegicus [4]) | Total activity (Rattus norvegicus [5]) | Total activity (Rattus norvegicus [6]) | Total activity (Rattus norvegicus [7]) | Total activity (Rattus norvegicus [8]) | Specific activity (Rattus norvegicus [9]) | logP [10] | Specific activity (Rattus norvegicus [11])
CC1CC2C3CCC4=CC(=O)C=CC4(C)[C@@]3(F)C(O)CC2(C)[C@@]1(O)C(=O)CO[C@@H]1O[C@@H](CO)[C@@H](O)[C@H](O)[C@H]1O (some centres not stated) | 13.3 µM | 3.9 µM/min/g | 29.3 nM/min | 322 nM/min | 0.41 µM/min | 0.004 µM/min | 6.5 µM/min | 0.004 µM/min | 2 nM/min | – | –
CC12CCC(=O)C=C1CCC1C2C(O)CC2(C)C1CC[C@]2(O)C(=O)CO[C@@H]1O[C@@H](CO)[C@@H](O)[C@H](O)[C@H]1O (some centres not stated) | 33.3 µM | 20.6 µM/min/g | 110 nM/min | 592 nM/min | 1.6 µM/min | 0.02 µM/min | 11.9 µM/min | 0.02 µM/min | 12.5 nM/min | 0.15 | 42.5
O=[N+]([O-])c1ccc(O[C@@H]2O[C@H](CO)[C@@H](O)[C@H](O)[C@H]2O)cc1 | 360 µM | 697 µM/min/g | 86.6 nM/min | 454 nM/min | 0.65 µM/min | 0.15 µM/min | 9.1 µM/min | 0.08 µM/min | 72.2 nM/min | – | –
CC12CCC(=O)C=C1CCC1C3CC[C@](O)(C(=O)CO[C@H]4O[C@H](CO)[C@@H](O)[C@H](O)[C@H]4O)C3(C)CC(O)[C@@]12F (some centres not stated) | 2.5 µM | 2.2 µM/min/g | 56.7 nM/min | 642 nM/min | 0.8 µM/min | 0.01 µM/min | 12.9 µM/min | 0.01 µM/min | 7 nM/min | 0.25 | 12.5
CC12CCC(=O)C=C1CCC1C2C(O)CC2(C)C1CC[C@]2(O)C(=O)CO[C@@H]1O[C@H](CO)[C@@H](O)[C@H](O)[C@H]1O (some centres not stated) | 5.7 µM | 2.6 µM/min/g | 39.2 nM/min | 30.5 nM/min | 0.7 µM/min | 0.1 µM/min | 0.76 µM/min | 0.09 µM/min | 5.5 nM/min | 0.44 | 15.9
O=[N+]([O-])c1ccc(O[C@@H]2O[C@H](CO)[C@H](O)[C@H](O)[C@H]2O)cc1 | 166 µM | 1233 µM/min/g | 425 nM/min | 1620 nM/min | 3.6 µM/min | 0.2 µM/min | 30.8 µM/min | 0.7 µM/min | 57.8 nM/min | – | –
CC1CC2C3CCC4=CC(=O)C=CC4(C)[C@@]3(F)C(O)CC2(C)[C@@]1(O)C(=O)CO[C@@H]1O[C@H](CO)[C@@H](O)[C@H](O)[C@H]1O (some centres not stated) | 16.7 µM | 10.2 µM/min/g | 19.3 nM/min | 141 nM/min | 0.34 µM/min | 0.07 µM/min | 3.5 µM/min | 0.12 µM/min | 6.8 nM/min | – | –
C[C@]12C=CC(=O)C=C1CC[C@@H]1[C@@H]2C(O)C[C@@]2(C)[C@H]1CC[C@]2(O)C(=O)CO[C@@H]1O[C@H](CO)[C@@H](O)[C@H](O)[C@H]1O (some centres not stated) | 4.5 µM | 2.6 µM/min/g | 56.8 nM/min | 265 nM/min | 1 µM/min | 0.07 µM/min | 6.6 µM/min | 0.12 µM/min | 6.8 nM/min | 0.27 | 12.2
C[C@]12C=CC(=O)C=C1CC[C@@H]1[C@@H]2C(O)C[C@@]2(C)[C@H]1CC[C@]2(O)C(=O)CO[C@@H]1O[C@@H](CO)[C@@H](O)[C@H](O)[C@H]1O (some centres not stated) | 20 µM | 10.3 µM/min/g | 122 nM/min | 665 nM/min | 1.72 µM/min | 0.23 µM/min | 13 µM/min | 0.19 µM/min | 12.1 nM/min | 0.11 | 49.3
C[C@]12C=CC(=O)C=C1CC[C@@H]1[C@@H]2[C@@H](O)C[C@@]2(C)[C@H]1CC[C@]2(O)C(=O)CO[C@@H]1O[C@H](CO)[C@@H](O[C@@H]2O[C@H](CO)[C@@H](O)[C@H](O)[C@H]2O)[C@H](O)[C@H]1O | – | – | 32.5 nM/min | 109 nM/min | 0.64 µM/min | 0.11 µM/min | 2.2 µM/min | 0.01 µM/min | 7.5 nM/min | -0.56 | 26
CC12CCC(=O)C=C1CCC1C3CC[C@](O)(C(=O)CO[C@H]4O[C@@H](CO)[C@@H](O)[C@H](O)[C@H]4O)C3(C)CC(O)[C@@]12F (some centres not stated) | 4.4 µM | 2.4 µM/min/g | 33 nM/min | 49 nM/min | 0.43 µM/min | 0.08 µM/min | 1.4 µM/min | 0.14 µM/min | 7.7 nM/min | 0.84 | 12.3
O=[N+]([O-])c1ccc(O[C@@H]2O[C@H](CO)[C@@H](O[C@@H]3O[C@H](CO)[C@@H](O)[C@H](O)[C@H]3O)[C@H](O)[C@H]2O)cc1 | – | – | 26 nM/min | 96.5 nM/min | 0.25 µM/min | 0.05 µM/min | 2.6 µM/min | 0.35 µM/min | 34.2 nM/min | – | –
CC12CCC(=O)C=C1CCC1C3CC[C@](O)(C(=O)CO)C3(C)CC(O)[C@@]12F (some centres not stated) | – | – | – | – | – | – | – | – | – | 1.73 | –
C[C@@H]1C[C@H]2[C@@H]3CCC4=CC(=O)C=C[C@]4(C)[C@@]3(F)[C@@H](O)C[C@]2(C)[C@@]1(O)C(=O)CO [DEXAMETHASONE] | – | – | – | – | – | – | – | – | – | 1.72 | –
C[C@]12CCC(=O)C=C1CC[C@@H]1[C@@H]2[C@@H](O)C[C@@]2(C)[C@H]1CC[C@]2(O)C(=O)CO [HYDROCORTISONE] | – | – | – | – | – | – | – | – | – | 1.54 | –
C[C@]12C=CC(=O)C=C1CC[C@@H]1[C@@H]2[C@@H](O)C[C@@]2(C)[C@H]1CC[C@]2(O)C(=O)CO [PREDNISOLONE] | – | – | – | – | – | – | – | – | – | 1.55 | –
